# Measurements from ChEMBL document CHEMBL1949651, “Hamamelitannin from witch hazel (Hamamelis virginiana) displays specific cytotoxic activity against colon cancer cells” (J Nat Prod, 2012).
# Activity calls are given as the source filed them. No cut-off for these calls is given here.
# Assays:
# HT-29 [1] = test: Induction of H2O2 production in human HT-29 cells at 100 ug/ml after 72 hrs by ferrous oxidation xylenol orange assay in presence of catalase; assay type: functional, cell-based
# HT-29 [2] = test: Induction of H2O2 production in human HT-29 cells at 100 ug/ml after 72 hrs by ferrous oxidation xylenol orange assay; assay type: functional, cell-based
# HT-29 [3] = test: Induction of apoptosis in human HT-29 cells assessed as necrotic cells at IC50 after 72 hrs by annexin V/propidium iodide-based flow cytometry; assay type: functional
# Summary of the method: (§1)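 HT29 seeded, treated 72 h and harvested as for cell cycle; staurosporine 1 μM as control. Annexin+/PI− early apoptotic; annexin+/PI+ and annexin−/PI+ late apoptotic/necrotic; three separate experiments.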
# HT-29 [4] = test: Induction of apoptosis in human HT-29 cells assessed as apoptotic cells at IC50 after 72 hrs by annexin V/propidium iodide-based flow cytometry; assay type: functional; summary of the method: as §1
# [5] = test system: Radical scavenging activity; test: Antioxidant activity against DPPH assessed per micromol of radical after 30 mins by UV spectrophotometry; assay type: functional
# Summary of the method: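 DPPH radical in solution; 30 min at room temperature in the dark, absorbance at 517 nm. Percentage absorbance loss [(1 − A/A0) × 100] plotted against sample amount over initial DPPH concentration; three independent determinations per point.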
# [6] = Antioxidant activity against TNPTM assessed per micromol of radical after 48 hrs by UV spectrophotometry; assay type: functional
# Summary of the method: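 As for HNTTM but with TNPTM radical, sample range 10–120 μM, 48 h incubation, absorbance at 378 nm; percentage absorbance loss versus sample over initial radical micromoles, dose–response curve, EC50 and ARP; three independent determinations.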
# [7] = Antiproliferative activity against human NCM460 cells after 72 hrs by MTT assay; assay type: cell-based; details: NCM460, 72 h
# Summary of the method: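 NCM460 normal colon mucosa epithelial cells in M3Base with 10% heat-inactivated FCS plus 2.5 mM D-glucose (5 mM final); 1 × 10^4 cells/well, 24 h at 37 °C, graded concentrations for 72 h. MTT 1 h, DMSO-dissolved formazan read at 550 nm; IC50 from dose–viability curves; three independent experiments.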
# HT-29 [8] = test: Cell cycle arrest in human HT-29 cells assessed as accumulation at S phase at IC50 after 72 hrs by propidium iodide staining based flow cytometry; assay type: functional
# Summary of the method: (§2)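 HT29 seeded 87 × 10^3 cells/well, 24 h at 37 °C, treated 72 h; hydroxyurea 1 mM as standard. Trypsinized cells stained in Tris-buffered saline with 50 μg/mL PI, 10 μg/mL DNase-free RNase, 0.1% Igepal CA-630, 1 h at 4 °C dark; flow cytometry at 488 nm; normalized G1/S/G2 percentages, three separate experiments.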
# HT-29 [9] = test: Antiproliferative activity against human HT-29 cells after 72 hrs by MTT assay; assay type: functional, cell-based; details: HT-29, 72 h
# Summary of the method: (§3)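 HT29 (ATCC HTB-38) in DMEM with 10% heat-inactivated FCS, 0.1% streptomycin/penicillin; 3 × 10^3 cells/well, 24 h at 37 °C, then graded concentrations in fresh medium for 72 h, optionally with bovine liver catalase (100 U/mL). MTT (1 mg/mL in PBS) 1 h, formazan dissolved in DMSO, absorbance 550 nm; IC50 from dose–viability curves; three independent experiments.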
# HT-29 [10] = test: Antiproliferative activity against human HT-29 cells after 72 hrs by MTT assay in presence of H2O2 scavenger catalase; assay type: functional, cell-based; details: HT-29, 72 h; summary of the method: as §3
# [11] = Antioxidant activity against HNTTM assessed per micromol of radical after 7 hrs by UV spectrophotometry; assay type: functional
# Summary of the method: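 Polyphenols (2–62 μM, fresh) mixed 1:1 by volume with HNTTM (120 μM) in deoxygenated CHCl3–MeOH (2:1); 7 h at room temperature in the dark, absorbance at 384 nm. Percentage absorbance loss plotted against sample over initial radical micromoles; dose–response curve per sample, EC50 and ARP reported; three independent determinations.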
# HT-29 [12] = test: Cell cycle arrest in human HT-29 cells assessed as reduction of cells at G1 phase at IC50 after 72 hrs by propidium iodide staining based flow cytometry; assay type: functional; summary of the method: as §2
# HT-29 [13] = test: Cell cycle arrest in human HT-29 cells assessed as reduction of cells at G2 phase at IC50 after 72 hrs by propidium iodide staining based flow cytometry; assay type: functional; summary of the method: as §2
Structure (SMILES),Activity (HT-29 [1]),Activity (HT-29 [2]),Activity (HT-29 [3]) [%],Activity (HT-29 [4]) [%],EC50 [5] [µg/µmol],EC50 [6] [µg/µmol],IC50 [7] [µg/mL],Activity (HT-29 [8]) [%],IC50 (HT-29 [9]) [µg/mL],IC50 (HT-29 [10]) [µg/mL],EC50 [11] [µg/µmol],Activity (HT-29 [12]),Activity (HT-29 [13])
O=C(O[C@@H]1Cc2c(O)cc(O)cc2O[C@@H]1c1cc(O)c(O)c(O)c1)c1cc(O)c(O)c(O)c1,inactive,Dose-dependent effect,,,,,,,,,,,
O=C(OC[C@H]1OC(O)[C@@](O)(COC(=O)c2cc(O)c(O)c(O)c2)[C@@H]1O)c1cc(O)c(O)c(O)c1 (stereo partly specified) [HAMAMELITANNIN],inactive,Dose-dependent effect,14,26,27.8,116,> 100,16,20,13,71.2,,
O=C(OC[C@H]1O[C@@H](OC(=O)c2cc(O)c(O)c(O)c2)[C@H](OC(=O)c2cc(O)c(O)c(O)c2)[C@@H](OC(=O)c2cc(O)c(O)c(O)c2)[C@@H]1OC(=O)c1cc(O)c(O)c(O)c1)c1cc(O)c(O)c(O)c1 [PENTAGALLOYL GLUCOSE],inactive,Dose-dependent effect,5,11,23.8,2400,23,8,28,34,54.8,Active,Active
